Tested on: B16-F10
Assay: Cytotoxicity against mouse B16F10 cells assessed as reduction in cell viability at 5 to 10 uM incubated for 24 hrs by WST8 assay
Assay type: cell-based
Settings: b16-f10, 24 h
In short: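 B16F10 cells seeded at 5x10^4 per well in DMEM with 10% FBS and penicillin/streptomycin, 37 °C, 5% CO2, and grown 24 h. Exposed to 0, 5, 10 or 25 µM for 24 h. WST-8 reagent added for 1 h, OD read at 450 nm. Viability expressed as % of untreated cells. Three repeats.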

SMILES	Activity
O=C(O)/C(=C/c1ccc(O)cc1O)c1ccccc1	Non-Toxic

Target: T1, Tyrosinase (Mus musculus) (UniProt P11344)
T1 sequence (whole entry): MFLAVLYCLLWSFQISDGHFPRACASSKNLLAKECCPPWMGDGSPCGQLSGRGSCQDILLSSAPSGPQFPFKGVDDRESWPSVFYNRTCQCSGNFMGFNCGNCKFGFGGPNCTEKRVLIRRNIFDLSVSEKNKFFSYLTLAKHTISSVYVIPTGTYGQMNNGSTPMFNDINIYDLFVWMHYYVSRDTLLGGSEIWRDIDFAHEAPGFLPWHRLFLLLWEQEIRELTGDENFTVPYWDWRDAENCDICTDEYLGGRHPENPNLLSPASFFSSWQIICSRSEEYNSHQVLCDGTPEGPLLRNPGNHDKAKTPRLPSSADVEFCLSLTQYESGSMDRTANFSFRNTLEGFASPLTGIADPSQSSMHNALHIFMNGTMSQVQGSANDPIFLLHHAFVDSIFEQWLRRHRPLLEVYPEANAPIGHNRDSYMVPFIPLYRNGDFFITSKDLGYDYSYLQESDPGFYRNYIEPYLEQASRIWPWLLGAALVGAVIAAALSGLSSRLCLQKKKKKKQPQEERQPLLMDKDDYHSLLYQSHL
Assay: Inhibition of tyrosinase in alpha-MSH-stimulated mouse B16F10 cells incubated for 24 hrs relative to untreated control
Settings: not given
In short: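 B16F10 cells seeded at 5x10^4 per well and grown 24 h at 37 °C, 5% CO2. […] Cells PBS-washed, lysed in PMSF/Triton X-100 buffer, frozen at −80 °C, spun 12,000 rpm 4 °C. Supernatant incubated with L-dopa 30 min at 37 °C, OD read at 500 nm. Triplicate.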

inhibition	SMILES
Dose-dependent effect	O=C(O)/C(=C/c1ccc(O)cc1O)c1ccccc1

Tested on: not listed separately
Assay: Antioxidant activity assessed as DPPH radical scavenging activity at 1 mM after 30 mins under dark condition relative to untreated control
Assay type: functional
Settings: not given
In short: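 Test compounds dissolved in DMSO, mixed 1:9 (v/v) with 0.2 mM DPPH in methanol to a tested level of 1 mM. Incubated 30 min in the dark. Absorbance read at 517 nm. Scavenging % = (Ac−As)×100/Ac against untreated control. L-ascorbic acid used as positive control. Triplicate.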

SMILES	inhibition [%]
COc1ccc(/C=C(/C(=O)O)c2ccccc2)cc1OC	10.2
COc1ccc(/C=C(/C(=O)O)c2ccccc2)cc1	5.68
COc1cc(/C=C(/C(=O)O)c2ccccc2)cc(OC)c1O	85
O=C(O)/C(=C/c1ccc(O)c(O)c1)c1ccccc1	83.7
CCOc1cc(/C=C(/C(=O)O)c2ccccc2)ccc1O	43.6
O=C(O)/C(=C\c1cc(Br)c(O)c(Br)c1)c1ccccc1	11.6
O=C1O[C@H]([C@@H](O)CO)C(O)=C1O	84.6
O=C(O)/C(=C/c1cccc(O)c1)c1ccccc1	12.4
O=C(O)/C(=C/c1ccc(O)cc1O)c1ccccc1	52.1
COc1ccc(/C=C(/C(=O)O)c2ccccc2)cc1O	24
O=C(O)/C(=C/c1cc(Br)c(O)c(Br)c1)c1ccccc1	23.9
O=C(O)/C(=C/c1ccccc1O)c1ccccc1	4.43
O=C(O)/C(=C/c1ccc(O)c(Br)c1)c1ccccc1	19.4
COc1cc(/C=C(/C(=O)O)c2ccccc2)ccc1O	81.6
Cc1cc(/C=C(/C(=O)O)c2ccccc2)ccc1O	78.1
O=C(O)/C(=C/c1ccc(O)cc1)c1ccccc1	6.04

Target: T1, Tyrosinase (Mus musculus)
Settings: 400 uM

inhibition [%]	SMILES
42.6	OC[C@H]1O[C@@H](Oc2ccc(O)cc2)[C@H](O)[C@@H](O)[C@@H]1O
